Assays:
[1] = target: T1, Protein kinase C epsilon type (Homo sapiens) (UniProt Q02156); assay: (§1) Inhibition of recombinant PKCepsilon (unknown origin)-MBP-tagged RACK2 interaction after 1 hr by ELISA-based assay relative to untreated control; parameters: residual binding, % of control: concentration or dose not given beside the values; conditions: values are per cent of control
T1 sequence (whole entry): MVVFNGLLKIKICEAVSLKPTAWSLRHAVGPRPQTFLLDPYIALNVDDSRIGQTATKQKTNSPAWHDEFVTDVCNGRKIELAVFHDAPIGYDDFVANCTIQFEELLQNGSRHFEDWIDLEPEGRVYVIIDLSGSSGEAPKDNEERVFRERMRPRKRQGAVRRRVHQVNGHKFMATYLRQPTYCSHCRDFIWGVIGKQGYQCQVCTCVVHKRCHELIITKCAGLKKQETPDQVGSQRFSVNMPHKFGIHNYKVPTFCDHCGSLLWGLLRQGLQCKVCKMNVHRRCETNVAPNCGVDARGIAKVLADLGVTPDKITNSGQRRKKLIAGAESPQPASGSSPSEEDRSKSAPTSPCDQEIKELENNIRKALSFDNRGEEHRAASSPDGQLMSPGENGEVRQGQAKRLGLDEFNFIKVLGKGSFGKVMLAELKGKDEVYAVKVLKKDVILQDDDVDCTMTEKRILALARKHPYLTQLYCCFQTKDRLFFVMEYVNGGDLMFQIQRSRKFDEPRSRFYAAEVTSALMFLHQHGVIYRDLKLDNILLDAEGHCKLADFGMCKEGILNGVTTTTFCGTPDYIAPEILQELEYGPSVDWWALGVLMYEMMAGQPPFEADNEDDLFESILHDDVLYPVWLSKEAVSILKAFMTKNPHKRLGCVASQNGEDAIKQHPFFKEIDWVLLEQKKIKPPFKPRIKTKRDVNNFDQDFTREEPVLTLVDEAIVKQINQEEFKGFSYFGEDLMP
Method in brief: (§2)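 ELISA: plates coated with 100 ng recombinant PKCε in 20 mM Tris-HCl/100 mM NaCl pH 7.5 overnight at 4 °C, blocked with 3% BSA; PKCε activated 10 min at 30 °C with 60 μg/mL phosphatidylserine and 100 nM TPA; RACK2-MBP preincubated with agent 30 min, then 500 ng added for 1 h binding; anti-RACK2/HRP detection, ABTS at 420 nm; four experiments, quadruplicates, normalized to control; IC50 via CalcuSyn.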

[2] = target: T2, Protein kinase C epsilon type (Homo sapiens, UniProt Q02156); assay: as §1; method in brief: as §2
T2 sequence (Q02156 whole entry): T1 sequence (whole entry)

Row | Compound | residual binding, % of control [1] [%] | IC50 [2] [nM]
1 | CC(O)c1cccc(NC(=O)C2Sc3nc4cc5c(cc4cc3C2N)OCCO5)c1 (stereo unspecified) | 102 | –
2 | CC(=O)c1ccc(NC(=O)c2sc3nc4cc5c(cc4cc3c2N)OCCO5)cc1 | 22.8 | –
3 | Nc1c(C(=O)Nc2cccc(Cl)c2Cl)sc2nc3cc4c(cc3cc12)OCCO4 | 57.6 | –
4 | Nc1c(C(=O)Nc2cccc(Cl)c2)sc2nc3cc4c(cc3cc12)OCCO4 | 58 | –

The remaining lines, values ahead:

Row | residual binding, % of control [1] [%] | IC50 [2] [nM] | Compound
5 | 58.9 | – | CC(=O)c1cccc(NC(=O)c2sc3nc4cc5c(cc4cc3c2N)OCO5)c1
6 | 60.8 | – | COc1ccc2cc3c(N)c(C(=O)Nc4c(C)cccc4C)sc3nc2c1
7 | – | 1020 | H-EAVSLKPTRRRRRRR-OH
8 | 32.4 | – | CCOC(=O)Cc1csc(NC(=O)c2sc3nc4ccc(OCC)cc4cc3c2N)n1
9 | – | 1020 | H-EAVSLKPT-OH
10 | 32.9 | – | COc1ccc2nc3sc(C(=O)Nc4ccc(N5CCOCC5)cc4)c(N)c3cc2c1
11 | 29.6 | – | CCOC(=O)c1cccc(NC(=O)c2sc3nc4ccc(OC)cc4cc3c2N)c1

Source: ChEMBL document CHEMBL3259708, “Thienoquinolines as novel disruptors of the PKCε/RACK2 protein-protein interaction” (J Med Chem, 2014)
